Square brackets hold non-standard residues; d marks the D form. Peptide text beside a SMILES is read from it. pGlu = O=C1CC[C@@H](C(=O)O)N1
Assays:
Homo sapiens = species on record: Homo sapiens; experiment: (§1) The concentration to inhibit colony formation of MCF-7 human tumor cell lines; type: functional, MCF7
How it was run: (§2)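 Clonogenic assay on human tumor cell lines, with each peptide at 50 (unit as printed). Colony formation reflects cell survival. Results are given as % inhibition of colony formation relative to untreated controls, mean ± deviation.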

Ishikawa = experiment: The concentration to inhibit colony formation of Ishikawa human tumor cell lines; type: functional; how it was run: as §2
MCF7 [1] = experiment: The concentration to inhibit cell proliferation of MCF-7 human tumor cell lines; type: functional
How it was run: (§3)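 Cell proliferation assay with peptide treatment. Cells are released from Petri dishes by trypsinization and counted directly. Results are expressed as percentage of control values.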

MCF7 [2] = experiment: The concentration to inhibit cell proliferation of MCF-7 human tumor cell lines using the sulforhodamine B assay; type: functional
How it was run: (§4)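 Sulforhodamine B assay with each peptide at 50 (unit as printed). Dye bound to cells is quantified spectrophotometrically. Results are expressed as % inhibition relative to control, mean ± deviation.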

MDA-MB-231 [3] = experiment: The concentration to inhibit cell proliferation of MDA-MB-231 human tumor cell lines; type: functional; how it was run: as §3
MDA-MB-231 [4] = experiment: The concentration to inhibit cell proliferation of MDA-MB-231 human tumor cell lines using the sulforhodamine B assay; type: functional; how it was run: as §4
MDA-MB-231 [5] = experiment: The concentration to inhibit colony formation of MDA-MB-231 human tumor cell lines; type: functional; how it was run: as §2
LNCaP [6] = experiment: The concentration to inhibit cell proliferation of LNCaP human tumor cell lines; type: functional
LNCaP [7] = experiment: The concentration to inhibit cell proliferation of LNCaP human tumor cell lines using the sulforhodamine B assay; type: functional; how it was run: as §4
MCF7 [8] = experiment: as §1; type: functional; how it was run: as §2
PC-3 [9] = experiment: The concentration to inhibit cell proliferation of PC3 human tumor cell lines; type: functional; how it was run: as §3
PC-3 [10] = experiment: The concentration to inhibit cell proliferation of PC3 human tumor cell lines using the sulforhodamine B assay; type: functional; how it was run: as §4
PC-3 [11] = experiment: The concentration to inhibit colony formation of PC3 human tumor cell lines; type: functional; how it was run: as §2

| Compound | Inhibition (Homo sapiens) [%] | Inhibition (Ishikawa) [%] | Inhibition (MCF7 [1]) [%] | Inhibition (MCF7 [2]) [%] | Inhibition (MDA-MB-231 [3]) [%] | Inhibition (MDA-MB-231 [4]) [%] | Inhibition (MDA-MB-231 [5]) [%] | Inhibition (LNCaP [6]) [%] | Inhibition (LNCaP [7]) [%] | Inhibition (MCF7 [8]) [%] | Inhibition (PC-3 [9]) [%] | Inhibition (PC-3 [10]) [%] | Inhibition (PC-3 [11]) [%] |
| --- | --- | --- | --- | --- | --- | --- | --- | --- | --- | --- | --- | --- | --- |
| NCCCC[C@H](NC(=O)[C@H](Cc1c[nH]c2ccccc12)NC(=O)[C@H](CC(=O)O)NC(=O)[C@H](Cc1c[nH]cn1)NC(=O)[C@H](CO)NC(=O)[C@H](Cc1c[nH]c2ccccc12)NC(=O)[C@H](Cc1c[nH]cn1)NC(=O)[C@@H]1CCC(=O)N1)C(=O)N1CCC[C@H]1C(=O)NCC(N)=O | 18 | 18 | 18 | 20 | 18 | 19 | 44 | 32 | 40 | 45 | 14 | 12 | 21 |
| NCCCC[C@H](NC(=O)[C@H](Cc1ccccc1)NC(=O)[C@H](CC(=O)O)NC(=O)[C@H](Cc1c[nH]cn1)NC(=O)[C@H](CO)NC(=O)[C@H](Cc1c[nH]c2ccccc12)NC(=O)[C@H](Cc1c[nH]cn1)NC(=O)[C@@H]1CCC(=O)N1)C(=O)N1CCC[C@H]1C(=O)NCC(N)=O | – | – | – | – | – | – | 21 | – | – | 26 | – | – | – |
| NCCCC[C@H](NC(=O)[C@H](Cc1c[nH]c2ccccc12)NC(=O)[C@H](CC(=O)O)NC(=O)[C@H](Cc1c[nH]cn1)NC(=O)[C@H](CO)NC(=O)[C@H](Cc1c[nH]c2ccccc12)NC(=O)[C@H](Cc1c[nH]cn1)NC(=O)[C@@H]1CCC(=O)N1)C(=O)N1CC=C[C@H]1C(=O)NCC(N)=O | – | 21 | – | 19 | – | 18 | 42 | – | – | 42 | – | 14 | 19 |
| C[C@@H](NC(=O)[C@@H]1CCCN1C(=O)[C@H](CCCCN)NC(=O)[C@H](Cc1c[nH]c2ccccc12)NC(=O)[C@H](CC(=O)O)NC(=O)[C@H](Cc1c[nH]cn1)NC(=O)[C@H](CO)NC(=O)[C@H](Cc1c[nH]c2ccccc12)NC(=O)[C@H](Cc1c[nH]cn1)NC(=O)[C@@H]1CCC(=O)N1)C(N)=O | – | 6 | – | 8 | – | 8 | 15 | – | – | 4 | – | 2 | 3 |
| NCCCC[C@H](NC(=O)[C@H](Cc1cn(C=O)c2ccccc12)NC(=O)[C@H](CC(=O)O)NC(=O)[C@H](Cc1c[nH]cn1)NC(=O)[C@H](CO)NC(=O)[C@H](Cc1cn(C=O)c2ccccc12)NC(=O)[C@H](Cc1c[nH]cn1)NC(=O)[C@@H]1CCC(=O)N1)C(=O)N1CC=C[C@H]1C(=O)NCC(N)=O | – | 24 | – | – | – | – | 32 | – | – | 31 | – | – | 20 |
| CC(C)C[C@H](NC(=O)CNC(=O)[C@H](Cc1ccc(O)cc1)NC(=O)[C@H](CO)NC(=O)[C@H](Cc1c[nH]c2ccccc12)NC(=O)[C@H](Cc1c[nH]cn1)NC(=O)[C@@H]1CCC(=O)N1)C(=O)N[C@@H](CCCN=C(N)N)C(=O)N1CCC[C@H]1C(=O)NCC(N)=O | – | 17 | – | – | – | – | 29 | – | – | 27 | – | – | 15 |
| NC(=O)CNC(=O)[C@@H]1CCCN1C(=O)[C@@H]1CCCCNC(=O)C[C@H](NC(=O)[C@H](Cc2c[nH]cn2)NC(=O)[C@H](CO)NC(=O)[C@H](Cc2c[nH]c3ccccc23)NC(=O)[C@H](Cc2c[nH]cn2)NC(=O)[C@@H]2CCC(=O)N2)C(=O)N[C@@H](Cc2c[nH]c3ccccc23)C(=O)N1 | – | 16 | – | 20 | – | 16 | 27 | – | – | 44 | – | 11 | 18 |
| NCCCC[C@H](NC(=O)[C@H](Cc1c[nH]c2ccccc12)NC(=O)[C@H](Cc1c[nH]cn1)NC(=O)[C@@H]1CCC(=O)N1)C(=O)N[C@@H](Cc1c[nH]cn1)C(=O)N[C@@H](CC(=O)O)C(=O)N[C@@H](Cc1c[nH]c2ccccc12)C(=O)N[C@@H](CCCCN)C(=O)N1CCC[C@H]1C(=O)NCC(N)=O | – | 21 | – | – | – | – | 35 | – | – | 40 | – | – | 15 |
| CC(=O)NCCCC[C@H](NC(=O)[C@H](Cc1c[nH]c2ccccc12)NC(=O)[C@H](Cc1c[nH]cn1)NC(=O)[C@@H]1CCC(=O)N1)C(=O)N[C@@H](Cc1c[nH]cn1)C(=O)N[C@@H](CC(=O)O)C(=O)N[C@@H](Cc1c[nH]c2ccccc12)C(=O)N[C@@H](CCCCN)C(=O)N1CCC[C@H]1C(=O)NCC(N)=O | – | 14 | – | – | – | – | 42 | – | – | 52 | – | – | 12 |
| NCCCC[C@H](NC(=O)[C@H](Cc1c[nH]c2ccccc12)NC(=O)[C@H](CCC(=O)O)NC(=O)[C@H](Cc1c[nH]cn1)NC(=O)[C@H](CO)NC(=O)[C@H](Cc1c[nH]c2ccccc12)NC(=O)[C@H](Cc1c[nH]cn1)NC(=O)[C@@H]1CCC(=O)N1)C(=O)N1CCC[C@H]1C(=O)NCC(N)=O | – | 5 | – | 17 | – | 27 | 25 | – | – | 44 | – | 12 | 20 |
| NCCCC[C@H](NC(=O)[C@H](CO)NC(=O)[C@H](Cc1c[nH]c2ccccc12)NC(=O)[C@H](Cc1c[nH]cn1)NC(=O)[C@@H]1CCC(=O)N1)C(=O)N[C@H]1CC(=O)NCCCC[C@@H](C(=O)N2CCC[C@H]2C(=O)NCC(N)=O)NC(=O)[C@H](Cc2c[nH]c3ccccc23)NC1=O | – | 13 | – | 19 | – | 21 | 27 | – | – | 44 | – | 16 | 11 |
| NCCCC[C@H](NC(=O)[C@H](CO)NC(=O)[C@H](Cc1c[nH]c2ccccc12)NC(=O)[C@H](Cc1c[nH]cn1)NC(=O)[C@@H]1CCC(=O)N1)C(=O)N[C@@H](CC(=O)O)C(=O)N[C@@H](Cc1c[nH]c2ccccc12)C(=O)N[C@@H](CCCCN)C(=O)N1CCC[C@H]1C(=O)NCC(N)=O | – | 6 | – | 4 | – | 2 | 4 | – | – | 5 | – | – | 0 |
| CCNC(=O)[C@@H]1CCCN1C(=O)[C@H](CCCCN)NC(=O)[C@H](Cc1c[nH]c2ccccc12)NC(=O)[C@H](CC(=O)O)NC(=O)[C@H](Cc1c[nH]cn1)NC(=O)[C@H](CO)NC(=O)[C@H](Cc1c[nH]c2ccccc12)NC(=O)[C@H](Cc1c[nH]cn1)NC(=O)[C@@H]1CCC(=O)N1 ([pGlu]HWSHDWKP-NHEt) | – | 13 | – | 20 | – | 32 | 27 | – | – | 28 | – | 15 | 22 |
